# Results published in ChEMBL document CHEMBL5674880 (PLoS One, 2018).
# Key:
# THP-1 = assay: Antiproliferative activity against human THP-1 cells after 10 days; assay type: functional, cell-based; conditions: THP-1, 240 h
# SU.86.86 = assay: Antiproliferative activity against human SU-86-86 cells after 10 days; assay type: functional, cell-based; conditions: SU.86.86, 240 h
# A-431 = assay: Antiproliferative activity against human A-431 cells after 10 days; assay type: functional, cell-based; conditions: A-431, 240 h
# Method in brief: (§1)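 Tested as part of a 240-line cancer cell panel (Eurofins Oncopanel); all lines were mycoplasma-negative and STR-verified. Cells were exposed to a compound concentration series in 2D culture for 10 days. The highest concentration was 10 μM or 25 μM, depending on the inhibitor. Antiproliferative IC50 was derived from the mean of three biological replicates.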
# LS174T = assay: Antiproliferative activity against human LS174T cells after 10 days; assay type: functional, cell-based; conditions: 240 h
# Method in brief: (§2)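 Broad cancer cell line panel (Eurofins Oncopanel, about 240 lines; mycoplasma negative, STR verified) grown in 2D culture and exposed to compound in a 10-day proliferation assay. The top concentration was 10 μM for the SMYD2 inhibitor series and 25 μM for the SMYD3 inhibitor. The proliferative IC50 is taken from concentration-response data, each value the mean of three biological replicates.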
# A 172 = assay: Antiproliferative activity against human A-172 cells after 10 days; assay type: functional, cell-based; conditions: A 172, 240 h; method in brief: as §1
# SNU-423 = assay: Antiproliferative activity against human SNU-423 cells after 10 days; assay type: functional, cell-based; conditions: SNU-423, 240 h
# A549 = assay: Antiproliferative activity against human A549 cells after 10 days; assay type: functional, cell-based; conditions: A549, 240 h; method in brief: as §1
# [1] = Antiproliferative activity against human BM-1604 cells after 10 days; assay type: functional, cell-based; conditions: BM-1604, 240 h; method in brief: as §1
# DK-MG = assay: Antiproliferative activity against human DK-MG cells after 10 days; assay type: functional, cell-based; conditions: 240 h
# Method in brief: (§3)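 10-day 2D proliferation screen of a broad cancer cell panel (about 240 lines, Eurofins Oncopanel). All lines were mycoplasma negative and STR verified. Compounds were dosed up to a top concentration of 10 μM or 25 μM, depending on the inhibitor. Anti-proliferative IC50 values are the average of three biological replicates.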
# SW900 = assay: Antiproliferative activity against human SW900 cells after 10 days; assay type: functional, cell-based; conditions: SW900, 240 h
# U-87 MG = assay: Antiproliferative activity against human U-87MG cells after 10 days; assay type: functional, cell-based, U-87MG ATCC; conditions: 240 h
# SK-UT-1 = assay: Antiproliferative activity against human SK-UT-1 cells after 10 days; assay type: functional, cell-based; conditions: SK-UT-1, 240 h
# MOLT-3 = assay: Antiproliferative activity against human MOLT-3 cells after 10 days; assay type: functional, cell-based; conditions: MOLT-3, 240 h; method in brief: as §2
# SNU-5 = assay: Antiproliferative activity against human SNU-5 cells after 10 days; assay type: functional, cell-based; conditions: SNU-5, 240 h
# CHP-212 = assay: Antiproliferative activity against human CHP-212 cells after 10 days; assay type: functional, cell-based; conditions: CHP-212, 240 h; method in brief: as §1
# [2] = Antiproliferative activity against human A7 cells after 10 days; assay type: functional, cell-based; conditions: A7, 240 h; method in brief: as §1
# 786-0 = assay: Antiproliferative activity against human 786-0 cells after 10 days; assay type: functional, cell-based; conditions: 786-0, 240 h; method in brief: as §1
# [3] = Antiproliferative activity against human TE 381.T cells after 10 days; assay type: functional, cell-based; conditions: 240 h
# TCC-SUP = assay: Antiproliferative activity against human TCC-SUP cells after 10 days; assay type: functional, cell-based; conditions: 240 h
# CAKI-2 = assay: Antiproliferative activity against human CAKI-2 cells after 10 days; assay type: functional, cell-based; conditions: CAKI-2, 240 h; method in brief: as §1
# SW1463 = assay: Antiproliferative activity against human SW1463 cells after 10 days; assay type: functional, cell-based; conditions: SW1463, 240 h
# Raji = assay: Antiproliferative activity against human Raji cells after 10 days; assay type: functional, cell-based; conditions: 240 h
# FaDu = assay: Antiproliferative activity against human FaDu cells after 10 days; assay type: functional, cell-based; conditions: 240 h; method in brief: as §3
# SCaBER = assay: Antiproliferative activity against human SCaBER cells after 10 days; assay type: functional, cell-based; conditions: 240 h
# [4] = Antiproliferative activity against human KHOS-240S cells after 10 days; assay type: functional, cell-based; conditions: 240 h; method in brief: as §2
# CHL-1 = assay: Antiproliferative activity against human CHL-1 cells after 10 days; assay type: functional, cell-based; conditions: CHL-1, 240 h; method in brief: as §1
# [5] = Antiproliferative activity against human MT-3 cells after 10 days; assay type: functional, cell-based; conditions: MT-3, 240 h; method in brief: as §2
# HT-3 = assay: Antiproliferative activity against human HT-3 cells after 10 days; assay type: functional, cell-based; conditions: HT-3, 240 h; method in brief: as §3
# SH-4 = assay: Antiproliferative activity against human SH-4 cells after 10 days; assay type: functional, cell-based; conditions: SH-4, 240 h
# YAPC = assay: Antiproliferative activity against human YAPC cells after 10 days; assay type: functional, cell-based; conditions: 240 h
# DU-145 = assay: Antiproliferative activity against human DU-145 cells after 10 days; assay type: functional, cell-based; conditions: DU-145, 240 h; method in brief: as §3
# SNU1 = assay: Antiproliferative activity against human SNU1 cells after 10 days; assay type: functional, cell-based; conditions: SNU1, 240 h
# Hs 695T = assay: Antiproliferative activity against human Hs 695T cells after 10 days; assay type: functional, cell-based; conditions: 240 h; method in brief: as §3
# SCC-9 = assay: Antiproliferative activity against human SCC-9 cells after 10 days; assay type: functional, cell-based; conditions: SCC-9, 240 h
# RL95-2 = assay: Antiproliferative activity against human RL95-2 cells after 10 days; assay type: functional, cell-based; conditions: RL95-2, 240 h
# SK-BR-3 = assay: Antiproliferative activity against human SK-BR-3 cells after 10 days; assay type: functional, cell-based; conditions: SK-BR-3, 240 h
# BT-549 = assay: Antiproliferative activity against human BT-549 cells after 10 days; assay type: functional, cell-based; conditions: BT-549, 240 h; method in brief: as §1
# MDA-MB-436 = assay: Antiproliferative activity against human MDA-MB-436 cells after 10 days; assay type: functional, cell-based; conditions: MDA-MB-436, 240 h; method in brief: as §2
# U138-MG = assay: Antiproliferative activity against human U138-MG cells after 10 days; assay type: functional, cell-based; conditions: 240 h
# Daudi = assay: Antiproliferative activity against human Daudi cells after 10 days; assay type: functional, cell-based; conditions: 240 h; method in brief: as §3
# [6] = Antiproliferative activity against human SKO-007 cells after 10 days; assay type: functional, cell-based; conditions: SKO-007, 240 h
# [7] = Antiproliferative activity against human RKOE6 cells after 10 days; assay type: functional, cell-based; conditions: RKOE6, 240 h
# Method in brief: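 Tested in the Eurofins Oncopanel of about 240 cancer cell lines, all mycoplasma-negative and STR-verified. Cells were exposed to compound for 10 days in 2D culture, and a proliferative IC50 was derived from the concentration series. The highest concentration tested was 10 μM in the SMYD2 inhibitor screen and 25 μM in the SMYD3 inhibitor screen. Values are means of three biological replicates.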
# [8] = Antiproliferative activity against human KPL-1 cells after 10 days; assay type: functional, cell-based; conditions: KPL-1, 240 h; method in brief: as §2
# T47D = assay: Antiproliferative activity against human T47D cells after 10 days; assay type: functional, cell-based; conditions: 240 h
# SK-NEP-1 = assay: Antiproliferative activity against human SK-NEP-1 cells after 10 days; assay type: functional, cell-based; conditions: SK-NEP-1, 240 h
# RPMI-6666 = assay: Antiproliferative activity against human RPMI-6666 cells after 10 days; assay type: functional, cell-based; conditions: RPMI-6666, 240 h
# AGS = assay: Antiproliferative activity against human AGS cells after 10 days; assay type: functional, cell-based; conditions: 240 h; method in brief: as §1
# OE33 = assay: Antiproliferative activity against human OE33 cells after 10 days; assay type: functional, cell-based; conditions: OE33, 240 h; method in brief: as §2
# MV4-11 = assay: Antiproliferative activity against human MV4-11 cells after 10 days; assay type: functional, cell-based; conditions: MV4-11, 240 h; method in brief: as §2
# HPAF-II = assay: Antiproliferative activity against human HPAF-II cells after 10 days; assay type: functional, cell-based; conditions: 240 h; method in brief: as §3
smiles,measurement,setting,value
O=C(NC1CN(Cc2cnn(Cc3ccccc3)c2)C1)c1cn(C2CC2)nn1,IC50,THP-1,> 10000 nM
same,IC50,SU.86.86,> 10 µM
same,IC50,A-431,> 10 µM
same,IC50,LS174T,> 10000 nM
same,IC50,A 172,> 10000 nM
same,IC50,SNU-423,> 10000 nM
same,IC50,A549,> 10 µM
same,IC50,[1],> 10 µM
same,IC50,DK-MG,> 10 µM
same,IC50,SW900,> 10 µM
same,IC50,U-87 MG,> 10000 nM
same,IC50,SK-UT-1,> 10000 nM
same,IC50,MOLT-3,> 10000 nM
same,IC50,SNU-5,> 10 µM
same,IC50,CHP-212,> 10000 nM
same,IC50,[2],> 10000 nM
same,IC50,786-0,> 10000 nM
same,IC50,[3],> 10000 nM
same,IC50,TCC-SUP,> 10000 nM
same,IC50,CAKI-2,> 10000 nM
same,IC50,SW1463,> 10 µM
same,IC50,Raji,> 10000 nM
same,IC50,FaDu,> 10000 nM
same,IC50,SCaBER,> 10000 nM
same,IC50,[4],> 10000 nM
same,IC50,CHL-1,> 10000 nM
same,IC50,[5],> 10000 nM
same,IC50,HT-3,> 10 µM
same,IC50,SH-4,> 10000 nM
same,IC50,YAPC,> 10000 nM
same,IC50,DU-145,> 10 µM
same,IC50,SNU1,> 10000 nM
same,IC50,Hs 695T,> 10 µM
same,IC50,SCC-9,> 10000 nM
same,IC50,RL95-2,> 10000 nM
same,IC50,SK-BR-3,> 10000 nM
same,IC50,BT-549,> 10 µM
same,IC50,MDA-MB-436,> 10 µM
same,IC50,U138-MG,> 10 µM
same,IC50,Daudi,> 10000 nM
same,IC50,[6],168 nM
same,IC50,[7],> 10000 nM
same,IC50,[8],> 10 µM
same,IC50,T47D,> 10000 nM
same,IC50,SK-NEP-1,> 10 µM
same,IC50,RPMI-6666,> 10000 nM
same,IC50,AGS,> 10000 nM
same,IC50,OE33,> 10000 nM
same,IC50,MV4-11,> 10000 nM
same,IC50,HPAF-II,> 10000 nM
Cc1cn(CCN2CCN(c3ccccc3-c3cc(C#N)cc(C(=O)NCCCN4CCCC4)c3)CC2)c2ccccc12,IC50,THP-1,2860 nM
same,IC50,SU.86.86,3.55 µM
same,IC50,A-431,6.35 µM
same,IC50,LS174T,1470 nM
same,IC50,A 172,1960 nM
same,IC50,SNU-423,1110 nM
same,IC50,A549,3.39 µM
same,IC50,[1],4.82 µM
same,IC50,DK-MG,6.42 µM
same,IC50,SW900,3.22 µM
same,IC50,U-87 MG,2850 nM
same,IC50,SK-UT-1,1410 nM
same,IC50,MOLT-3,1360 nM
same,IC50,SNU-5,3.32 µM
same,IC50,CHP-212,2100 nM
same,IC50,[2],2540 nM
same,IC50,786-0,2100 nM
same,IC50,[3],1990 nM
same,IC50,TCC-SUP,2260 nM
same,IC50,CAKI-2,1220 nM
same,IC50,SW1463,3.06 µM
same,IC50,Raji,1590 nM
same,IC50,FaDu,2360 nM
same,IC50,SCaBER,1500 nM
same,IC50,[4],1310 nM
same,IC50,CHL-1,2570 nM
same,IC50,[5],1240 nM
same,IC50,HT-3,3.27 µM
same,IC50,SH-4,1150 nM
same,IC50,YAPC,2870 nM
same,IC50,DU-145,4.13 µM
same,IC50,SNU1,1190 nM
same,IC50,Hs 695T,6.65 µM
same,IC50,SCC-9,1180 nM
same,IC50,RL95-2,1290 nM
same,IC50,SK-BR-3,1170 nM
same,IC50,BT-549,3.29 µM
same,IC50,MDA-MB-436,3.03 µM
same,IC50,U138-MG,4.54 µM
same,IC50,Daudi,857 nM
same,IC50,[6],855 nM
same,IC50,[7],1070 nM
same,IC50,[8],3.43 µM
same,IC50,T47D,2220 nM
same,IC50,SK-NEP-1,3.18 µM
same,IC50,RPMI-6666,2910 nM
same,IC50,AGS,1270 nM
same,IC50,OE33,2000 nM
same,IC50,MV4-11,1010 nM
same,IC50,HPAF-II,1600 nM
